Calls of active or inactive are those of the source.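 Rule for the calls, unless noted: active = inhibition above 20% together with a positive visual image hit; inconclusive = visual image hit but inhibition not above 20%; inactive = no visual image hit.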
Key:
[1] = inhibitors of TNFa-induced NFkB p65 translocation, primary screen, imaging, HUVEC, MLSMR starter and 10KST1 sets (AID 438); settings: HUVEC TNFa-induced p65 nuclear translocation; cell count: measured here: nuclei count (cytotoxicity indicator), at 2.08 µM; inhibition: at 2 µM, stronger effect = higher value, 0% TNFa-plus-vehicle, 100% no-TNFa wells;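 note: compound added about 3h40 before a 20 min TNFalpha stimulation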;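 for inhibition: signal is the nuclear over cytoplasmic p65 intensity ratio per well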
[2] = endothelial E-selectin expression blockers – imaging, HUVEC, immunofluorescence, MLSMR starter and 10KST1 sets, primary screen (AID 487;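 active = visually confirmed hit in the image check and inhibition above 20%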;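 for inhibition: signal is fraction of cell area covered by stained E-selectin grains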;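 for nuclei count: 100% = median nuclei count of all wells on the same plate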); settings: HUVEC TNFalpha-induced E-selectin immunofluorescence imaging, at 2 µM; inhibition: stronger effect = higher value; nuclei count: measured here: cell number, toxicity
[3] = Primary imaging screen for DUSP6 inhibitors that restore phospho-Erk in transfected HeLa cells, chemical complementation (AID 609;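 active = compounds giving at least 50% inhibition in the cell-based MKP-3 phosphatase rescue imaging test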;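 for inhibition: phospho-Erk level distribution per well compared with pooled transfected vehicle control wells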); settings: HeLa MKP-3 transfected, phospho-Erk imaging KS statistic, at 10 µM, cells stimulated with TPA for 15 min
[4] = target: Dual specificity protein phosphatase 6 (Homo sapiens) (UniProt Q16828); test: as above; settings: HeLa MKP-3 transfected, phospho-Erk imaging KS statistic; at 10 µM; stronger effect = higher value; cells stimulated with TPA for 15 min
[5] = target: Voltage-gated potassium channel subunit beta-2 (Rattus norvegicus) (UniProt P62483); test: inhibitors of rat Kvbeta2 reductase activity – biochemical, NADPH fluorescence, primary screen (AID 622;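 active = fluorescence slope higher than the sample average by over 3 SD, cut at about -0.22 in these data, passing the limit was not always enough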;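 note: slope of raw intensity against log time taken from 70 to 1610 s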); settings: recombinant KvBeta, 4-cyanobenzaldehyde reduction, at 10 µM, stronger effect = higher value
[6] = target: Voltage-gated potassium channel subunit beta-2 (Rattus norvegicus) (UniProt P62483); test: enhancers of rat Kvbeta2 NADPH turnover – biochemical, NADPH fluorescence, primary screen (AID 623;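 active = NADPH fluorescence slope more negative than the mean of all samples by about 3 SD, 99.7% confidence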;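 note: fluorescence intensity change per second fitted from 20 to 320 s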); settings: Recombinant KvBeta, NADPH fluorescence decrease slope, 10 min; at 10 µM; stronger effect = lower value
[7] = target: Muscarinic acetylcholine receptor M4 (Homo sapiens) (UniProt P08173); test: M4-linked GIRK flux change, two-sided – cell-based, HEK293 M4/GIRK, thallium flux, BTC-AM, M4 allosteric agonist project, primary screen (AID 625;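 active = fluorescence slope after compound addition differing from the mean of all tested samples at 99.7% confidence, mostly higher but some lower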;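 note: thallium influx through GIRK channels coupled to M4 in HEK293 cells with BTC-AM dye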); settings: at 10 µM, actives lie on both sides
In short: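 Material – HEK293 cells with M4 receptor and GIRK channels · Buffer or medium – pH 7.3 thallium assay buffer · Doses – one dose, 10 µM final · Timing – cells overnight at 37 °C, BTC-AM loading 1 h, reads 2 min total · Measured by – kinetic fluorescence with BTC-AM dye · Controls – carbachol and DMSO controls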

[8] = inhibitors of larval lipid processing in zebrafish, primary screen, whole organism, PED6 fluorescence, gall bladder and intestine (AID 686;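 active = a full or partial loss of lipid-probe fluorescence in the fish gall bladder, intestine or both, judged by eye; inactive = no fluorescence loss, or compound toxic to the fish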;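 note: larvae 5 to 7 days old with five fish per well; signal comes from phospholipase A2 cleavage of quenched PED6 carried via bile; overnight exposure to compound and PED6 before scoring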); settings: Zebrafish larvae PED6 lipid processing, fluorescence scoring; screened at 20 µM (by protocol)
In short: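 system = live zebrafish larvae aged 5-7 days, whole organism | probe or stimulus = ingested quenched lipid PED6 at 100 nM | doses = 20 µM single dose | timing = overnight exposure | detection = fluorescence microscopy with visual scoring of gall bladder and intestine | read-out = visual per-well fluorescence inhibition score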

[9] = loss of swimming-algae plug formation – whole organism, Chlamydomonas reinhardtii, WT vs cilia-less mutant, absorbance, 96-well, primary screen (AID 463189;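 active = inhibition at or above 50% relative to wild type and mutant plate controls; inactive = inhibition below 50%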;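 note: 0% = wild type cc124 cells in DMSO and 100% = ciliumless bld1 mutant cells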); settings: Chlamydomonas reinhardtii gravitaxis, OD600 absorbance, 2 days; at 10 µM; stronger effect = higher value
[10] = measured here: cell density z-score
[11] = measured here: nuclear c-Myc green intensity z-score
[12] = measured here: nuclear pErk red intensity z-score, stronger effect = higher value

Sequence of Dual specificity protein phosphatase 6 (Homo sapiens) (Q16828 whole entry, looked up): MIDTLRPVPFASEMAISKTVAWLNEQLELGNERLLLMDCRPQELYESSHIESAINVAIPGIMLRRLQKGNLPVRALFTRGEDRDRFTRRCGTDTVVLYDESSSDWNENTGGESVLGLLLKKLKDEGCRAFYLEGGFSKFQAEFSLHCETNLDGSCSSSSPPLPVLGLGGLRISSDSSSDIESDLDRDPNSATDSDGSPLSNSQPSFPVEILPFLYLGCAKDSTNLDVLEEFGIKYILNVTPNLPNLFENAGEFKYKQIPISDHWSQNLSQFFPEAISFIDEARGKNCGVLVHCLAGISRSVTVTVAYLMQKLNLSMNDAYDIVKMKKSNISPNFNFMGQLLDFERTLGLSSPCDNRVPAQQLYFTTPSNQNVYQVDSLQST
Sequence of Muscarinic acetylcholine receptor M4 (Homo sapiens) (P08173 whole entry, looked up): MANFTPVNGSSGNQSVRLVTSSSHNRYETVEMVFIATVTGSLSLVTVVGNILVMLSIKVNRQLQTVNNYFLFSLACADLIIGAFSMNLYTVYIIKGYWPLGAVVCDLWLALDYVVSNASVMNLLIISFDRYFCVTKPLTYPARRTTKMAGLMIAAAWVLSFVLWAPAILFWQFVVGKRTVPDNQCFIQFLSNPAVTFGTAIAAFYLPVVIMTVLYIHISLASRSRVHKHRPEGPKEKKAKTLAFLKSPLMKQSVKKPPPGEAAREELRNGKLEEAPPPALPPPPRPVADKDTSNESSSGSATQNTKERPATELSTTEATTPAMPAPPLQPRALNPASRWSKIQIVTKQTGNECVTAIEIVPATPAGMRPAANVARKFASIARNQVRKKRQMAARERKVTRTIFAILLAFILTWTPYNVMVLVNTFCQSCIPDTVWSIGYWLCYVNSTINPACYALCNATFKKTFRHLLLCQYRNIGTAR
Sequence of Voltage-gated potassium channel subunit beta-2 (Rattus norvegicus) (P62483 whole entry, looked up): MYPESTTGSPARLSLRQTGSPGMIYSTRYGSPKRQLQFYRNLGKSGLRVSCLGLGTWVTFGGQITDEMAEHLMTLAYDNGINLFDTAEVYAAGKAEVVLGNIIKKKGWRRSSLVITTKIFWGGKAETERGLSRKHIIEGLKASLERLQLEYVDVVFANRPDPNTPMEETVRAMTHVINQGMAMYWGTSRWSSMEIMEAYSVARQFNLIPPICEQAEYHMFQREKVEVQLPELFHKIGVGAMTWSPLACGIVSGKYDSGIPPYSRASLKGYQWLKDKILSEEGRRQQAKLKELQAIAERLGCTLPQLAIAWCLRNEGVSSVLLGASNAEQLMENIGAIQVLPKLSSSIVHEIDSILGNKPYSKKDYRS

SMILES	cell count [1]	inhibition [1]	inhibition [2]	nuclei count [2]	z-score [3, 10]	z-score [3, 11]	z-score [3, 12]	inhibition [4]	fluorescence slope [5]	NADPH fluorescence slope [6]	fluorescence slope [7]	outcome [8]	inhibition [9]
CCCn1nnc(NC(=O)c2cc(Br)cc(Br)c2OC)n1	391	-1.7% (inactive)	-24.1% (inactive)	127%	0.877	0.738	0.427	20.2% (inactive)	-0.463 (inactive)	-0.000102 (inactive)	0.00469 (inactive)	inactive	8.4% (inactive)
CCOC(=O)N1CCN(C2OC(=O)c3ccccc32)CC1 (stereo unspecified)	380	0.8% (inactive)	-125% (inactive)	146%	-0.546	-0.533	-0.506	24.4% (inactive)	-0.459 (inactive)	-0.000295 (inactive)	0.00469 (inactive)	inactive; toxic	14% (inactive)
N#CCSc1nc2c(c(=O)n1Cc1ccco1)C1(CCCC1)Cc1ccccc1-2	500	-2.6% (inactive)	-97.3% (inactive)	150%	0.3	0.666	-0.907	13.9% (inactive)	-0.397 (inactive)	-2.2e-05 (inactive)	0.00897 (inactive)	active; weak signal in gallbladder and intestine	-7.4% (inactive)
CN(C)c1ccc(C=Nc2cnn(C)c2C(N)=O)cc1	657	5.6% (inactive)	2% (inactive)	112%	-0.322	0.511	0.593	9.91% (inactive)	-0.548 (inactive)	-8.2e-05 (inactive)	0.00504 (inactive)	inactive	13.4% (inactive)
CCCc1nnc(NC(=O)Nc2ccccc2OC)s1	618	-9.4% (inactive)	14.1% (inactive)	100%	1.95	0.159	-0.528	42.6% (inactive)	-0.515 (inactive)	-4.1e-05 (inactive)	0.0109 (inactive)	inactive	-5.69% (inactive)
CCOC(=O)c1c(-c2cccs2)csc1NC(=O)c1ccncc1	469	-0.7% (inactive)	-21.4% (inactive)	128%	0.172	0.303	-0.644	4.37% (inactive)	-0.308 (inactive)	-2.8e-05 (inactive)	0.00693 (inactive)	inactive	12.5% (inactive)
C=CCc1cccc(CNc2nc3ccccc3n2C(C)C)c1O	653	4.4% (inactive)	17.8% (inactive)	145%	-1.18	1.98	1.18	-3.95% (inactive)	-0.502 (inactive)	-9.2e-05 (inactive)	0.00595 (inactive)	inactive	2.16% (inactive)
c1ccc2c(N3CCCCC3)nc(N3CCCCC3)nc2c1	497	-2.8% (inactive)	20.7% (inactive)	159%	-1.53	0.598	1.04	1.9e-07% (inactive)	-0.388 (inactive)	-3.5e-05 (inactive)	0.00468 (inactive)	inactive	4.68% (inactive)
C=CCN(CC=C)c1nc2ccccc2nc1C(C#N)C(=O)OC(C)C (stereo unspecified)	639	-6.1% (inactive)	-48.1% (inactive)	173%	-0.0253	-0.36	0.934	-13.3% (inactive)	-0.467 (inactive)	-4.8e-05 (inactive)	0.00206 (inactive)	inactive	7.18% (inactive)
CCOc1ccc(N=C(NC#N)SCC(=O)NC2CC2)cc1	613	-1.5% (inactive)	-40.6% (inactive)	161%	0.193	0.708	0.295	-2.29% (inactive)	-0.491 (inactive)	-4.8e-05 (inactive)	0.00628 (inactive)	inactive	-3.68% (inactive)
Cc1cc(=O)oc(C)c1C(=O)NCCc1ccccc1	661	9.3% (inactive)	-1% (inactive)	109%	-0.903	1.05	0.63	5.35% (inactive)	-0.433 (inactive)	-4.2e-05 (inactive)	0.00484 (inactive)	inactive	-7.3% (inactive)
O=C(Nc1ccccn1)c1ccc(=O)[nH]n1	634	4.2% (inactive)	-92.2% (inactive)	134%	0.857	-1.57	-0.248	6.51% (inactive)	-0.475 (inactive)	-0.0002 (inactive)	0.00627 (inactive)	inactive	20.6% (inactive)
Cc1ccc(CNC(=O)c2cc3c(=O)n4ccccc4nc3n(CC3CCCO3)c2=N)cc1 (stereo unspecified)	542	-11.9% (inactive)	-40.3% (inactive)	93.4%	-0.636	0.681	-1.25	2.71% (inactive)	-0.331 (inactive)	-2.1e-05 (inactive)	-0.000734 (active)	inactive	32.5% (inactive)
C/C(=N\O)c1c(C)c2ccccc2n1C	553	-7.3% (inactive)	-33% (inactive)	155%	0.633	-0.875	0.794	11.9% (inactive)	-0.374 (inactive)	-3.2e-05 (inactive)	0.00461 (inactive)	inactive	15.1% (inactive)
CCOC(=O)CSc1nnc(C)c(=O)[nH]1	670	-5.5% (inactive)	-201% (inactive)	163%	-0.66	0.692	1.49	-16.8% (inactive)	-0.476 (inactive)	-4.6e-05 (inactive)	0.0066 (inactive)	inactive	-3.91% (inactive)
Cc1[nH]nc(-c2ccc(O)cc2O)c1Oc1ccccc1	565	-2.3% (inactive)	-110% (inactive)	175%	1.43	-0.0429	-0.868	15.9% (inactive)	-0.433 (inactive)	-7e-05 (inactive)	0.00505 (inactive)	inactive	9.24% (inactive)
Cc1nn(C)cc1/C=N/n1nnnc1N	680	-10.2% (inactive)	-45.8% (inactive)	155%	0.00474	-1.39	0.944	4.37% (inactive)	-0.487 (inactive)	-3.8e-05 (inactive)	0.00512 (inactive)	inactive	11.8% (inactive)
CCOC(=O)C1=C(N)n2c(s/c(=C\c3cccnc3)c2=O)=C(C(=O)OC)C1c1cccnc1 (stereo unspecified)	326	-14.1% (inactive)	-129% (inactive)	110%	-0.584	1.82	-0.0878	-2.59% (inactive)	-0.501 (inactive)	1.7e-05 (inactive)	0.00354 (inactive)	inactive	-3.27% (inactive)
CC12CCC(=O)N1c1c(sc3nc(N4CCOCC4)c4c(c13)CCCC4)C(=O)N2 (stereo unspecified)	363	1.4% (inactive)	-105% (inactive)	122%	-0.444	1.24	0.642	5.42% (inactive)	-0.316 (inactive)	-5.5e-05 (inactive)	0.00445 (inactive)	inactive	26.7% (inactive)
N#Cc1cccc(-n2c(-c3ccccc3)nnc2-c2ccccc2)c1C#N	587	-2.7% (inactive)	-7.1% (inactive)	99.3%	-3.17	1.25	1.22	-7.86% (inactive)	-0.508 (inactive)	-6.3e-05 (inactive)	0.00624 (inactive)	inactive	6.01% (inactive)
CSc1nncc(=O)[nH]1	642	1.5% (inactive)	-96.8% (inactive)	160%	0.525	-0.545	-0.327	6.51% (inactive)	-0.452 (inactive)	-4.4e-05 (inactive)	0.00648 (inactive)	inactive	-3.84% (inactive)
COc1ccc(C2=CC(c3ccc(C)cc3)n3nnnc3N2)cc1 (stereo unspecified)	524	-9.2% (inactive)	29.9% (inactive)	186%	-0.166	-0.102	0.752	-9.91% (inactive)	-0.294 (inactive)	-4.1e-05 (inactive)	0.00566 (inactive)	inactive	-5.34% (inactive)
CCOCCn1c(SC)nc2c1c(=O)[nH]c(=O)n2C	498	6.3% (inactive)	-6% (inactive)	122%	1.57	-1.62	0.579	12.8% (inactive)	-0.529 (inactive)	-3.7e-05 (inactive)	0.00609 (inactive)	inactive	44.4% (inactive)
COc1cc(/C=N/n2nnnc2N)ccc1O	594	-13% (inactive)	-19.6% (inactive)	150%	0.109	-0.705	-0.571	17.7% (inactive)	-0.448 (inactive)	-0.000221 (inactive)	0.00627 (inactive)	inactive	14% (inactive)
Cc1cc(SCCC(=O)O)nc2ccccc12	685	-18.8% (inactive)	-36.7% (inactive)	201%	-0.264	0.626	0.219	5.95% (inactive)	-0.488 (inactive)	-4.8e-05 (inactive)	0.00621 (inactive)	inactive	-15.2% (inactive)
CCn1c(SCC(=O)Nc2ccccc2C(=O)OC)nnc1-c1ccc(N)cc1	653	2.4% (inactive)	7.2% (inactive)	176%	0.614	0.0177	-0.913	22.1% (inactive)	-0.46 (inactive)	-4.1e-05 (inactive)	0.00557 (inactive)	inactive	19.8% (inactive)
Cc1cc(C)nc(N(C#N)CN2C(=O)c3ccccc3C2=O)n1	629	6.2% (inactive)	26.6% (inactive)	107%	-0.879	0.404	-0.916	-9.53% (inactive)	-0.523 (inactive)	-3.9e-05 (inactive)	0.00446 (inactive)	inactive	30.7% (inactive)

Reference: PubChem BioAssay
